The values that follow come from ChEMBL document CHEMBL4387702, “Design and synthesis novel di-carbonyl analogs of curcumin (DACs) act as potent anti-inflammatory agents against LPS-induced acute lung injury (ALI)” (Eur J Med Chem, 2019).

Molecules are shown by their SMILES. Activity calls are given as the source filed them. The calls are words filed in the database; no cut-off is given here.

In series [1] the test system is RAW264.7. In words: Inhibition of MAPK/NFkappaB in ICR mouse RAW264.7 cells assessed as reduction in LPS-induced TNFalpha production at 10 uM pretreated for 0.5 hrs followed by LPS challenge and measured after 24 hrs by ELISA relative to control. In kind it is cell-based. (In general: In an ELISA, binding on a coated surface is turned into a signal by an enzyme label.)

Series [2] has as its system RAW264.7. Briefly: Cytotoxicity against ICR mouse RAW264.7 cells assessed as effect on cell proliferation at 10 uM after 24 hrs by MTT assay. In kind it is cell-based. To be noted: raw264.7, 24 h. In general terms: Tetrazolium assays rely on reduction of a dye to a coloured formazan, in cell work by metabolically active cells.
Series [3] can be described thus: Inhibition of MAPK/NFkappaB in ICR mouse RAW264.7 cells assessed as reduction in LPS-induced TNFalpha production pretreated for 0.5 hrs followed by LPS challenge and measured after 24 hrs by ELISA. In kind it is cell-based.
A short description of series [4]: Stability in pH 7.4 phosphate buffer assessed as compound decomposition measured up to 25 mins by UV-Vis spectroscopy. To be noted: pH 7.4, 25 min. In kind it is physicochemical. The gist of the method:
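Compound stability was followed by recording UV-visible absorption spectra in phosphate buffer at pH 7.4.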

The subject of series [5] is RAW264.7. Briefly: Inhibition of LPS-induced ERK phosphorylation in ICR mouse RAW264.7 cells at 10 uM preincubated for 0.5 hrs followed by LPS challenge and measured after 30 mins by immunoblotting analysis. In kind it is cell-based. In outline: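 RAW 264.7 cells were pretreated with compound for 0.5 h and then stimulated with LPS for 30 min. Lysates were resolved on 10% or 12% SDS-PAGE and transferred to nitrocellulose. Membranes were blocked in TBS (pH 7.6) with 0.05% Tween 20 and 5% milk. Blots were probed for p-p38, p38, p-ERK, ERK, IκBα and GAPDH, detected with HRP secondaries and ECL.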
(In western blotting, separated proteins are transferred to a membrane and probed.)

The nature of series [6]: Inhibition of MAPK/NFkappaB in ICR mouse RAW264.7 cells assessed as reduction in LPS-induced IL6 production pretreated for 0.5 hrs followed by LPS challenge and measured after 24 hrs by ELISA. In kind it is cell-based.
The subject of series [7] is RAW264.7. In words: Inhibition of MAPK/NFkappaB signaling in ICR mouse RAW264.7 cells assessed as reduction in LPS-induced IL-6 mRNA expression pretreated for 0.5 hrs followed by LPS challenge and measured after 40 mins by TRIZOL reagent-based RT-qPCR analysis. In kind it is cell-based. The gist of the method: (§1)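 RAW 264.7 cells were pretreated with compound for 0.5 h and then activated with LPS. Values were normalized to actin and expressed relative to the LPS group.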

The subject of series [8] is RAW264.7. In words: Inhibition of MAPK/NFkappaB signaling in ICR mouse RAW264.7 cells assessed as reduction in LPS-induced IL1beta mRNA expression pretreated for 0.5 hrs followed by LPS challenge and measured after 40 mins by TRIZOL reagent-based RT-qPCR analysis. In kind it is cell-based. In outline: as §1
Series [9] relates to RAW264.7. Briefly: Inhibition of MAPK/NFkappaB signaling in ICR mouse RAW264.7 cells assessed as reduction in LPS-induced VCAM1 mRNA expression pretreated for 0.5 hrs followed by LPS challenge and measured after 40 mins by TRIZOL reagent-based RT-qPCR analysis. In kind it is cell-based. The gist of the method: as §1
The subject of series [10] is Mus musculus. Briefly: Antiinflammatory activity in C57BL/6 mouse model of LPS-induced acute lung injury assessed as reduction in TNF-alpha production in serum at 10 mg/kg, ip administered daily for one week prior to LPS challenge and measured after 6 hrs by ELISA. In kind it is functional, organism-based. In outline:
(§2)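 In C57BL/6 mice (eight per group), compound was dosed at 10 mg/kg i.p. once daily for a week, with a 0.9% saline vehicle control. LPS 5 mg/kg was given intratracheally and animals were euthanized with chloral hydrate after 6 h. TNF-α and IL-6 in serum and BALF were measured by ELISA. Data are mean ± SEM, n = 6.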

For series [11], the system named is Mus musculus. In words: Antiinflammatory activity in C57BL/6 mouse model of LPS-induced acute lung injury assessed as reduction in IL-6 production in BALF at 10 mg/kg, ip administered daily for one week prior to LPS challenge and measured after 6 hrs by ELISA. In kind it is functional, organism-based. In outline: as §2
Series [12] relates to Mus musculus. In words: Antiinflammatory activity in C57BL/6 mouse model of LPS-induced acute lung injury assessed as reduction in IL1beta mRNA expression in lung tissue at 10 mg/kg, ip administered daily for one week prior to LPS challenge and measured after 6 hrs by TRIZOL reagent-based RT-qPCR analysis. In kind it is functional, organism-based. The gist of the method:
(§3)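 Mouse ALI model with eight C57BL/6 mice per group. Compound was given at 10 mg/kg i.p. daily for one week; controls received 0.9% saline. LPS was instilled intratracheally at 5 mg/kg. Mice were euthanized with chloral hydrate 6 h later and lungs collected. Lung mRNA for each target was quantified by real-time qPCR.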

Series [13] deals with Mus musculus. Briefly: Antiinflammatory activity in C57BL/6 mouse model of LPS-induced acute lung injury assessed as reduction in VCAM1 mRNA expression in lung tissue at 10 mg/kg, ip administered daily for one week prior to LPS challenge and measured after 6 hrs by TRIZOL reagent-based RT-qPCR analysis. In kind it is functional, organism-based. In outline:
as §3

Series [14] in a line: AUC (0 to t) in Sprague-Dawley rat at 50 mg/kg, po by UHPLC-MS/MS analysis. In kind it is ADME, organism-based. To be noted: in vivo. The gist of the method:
(§4)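 Male Sprague-Dawley rats (250 ± 20 g) fasted overnight with free access to water, n = 5 per route. Intravenous dose was 5 mg/kg; the intragastric dose is printed as 20 mg/kg in the methods and 50 mg/kg in the table. Tail blood was taken at 0.083, 0.25, 0.5, 1, 2, 4, 6, 9, 12 and 24 h. Samples were centrifuged (12000 rpm, 10 min), deproteinized with 2 volumes of acetonitrile, re-centrifuged and quantified by UHPLC-MS/MS.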

Series [15] can be described thus: AUC (0 to infinity) in Sprague-Dawley rat at 50 mg/kg, po by UHPLC-MS/MS analysis. In kind it is ADME, organism-based. Also on record: dose 50 mg/kg, time infinity, route oral. To be noted: in vivo. The gist of the method:
as §4

Series [16] in a line: MRT (0 to t) in Sprague-Dawley rat at 50 mg/kg, po by UHPLC-MS/MS analysis. To be noted: in vivo. In kind it is ADME, organism-based. The gist of the method:
as §4

Series [17] in a line: MRT (0 to infinity) in Sprague-Dawley rat at 5 mg/kg, iv by UHPLC-MS/MS analysis. In kind it is ADME, organism-based. To be noted: in vivo. The gist of the method: as §4
A short description of series [18]: Half life in Sprague-Dawley rat at 50 mg/kg, po by UHPLC-MS/MS analysis. In kind it is ADME, organism-based. To be noted: in vivo. In outline: as §4
Series [19] in a line: Tmax in Sprague-Dawley rat at 50 mg/kg, po by UHPLC-MS/MS analysis. In kind it is ADME, organism-based. To be noted: in vivo. The gist of the method: (§5)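 Male SD rats (250 ± 20 g), fasted overnight with water ad libitum, dosed intravenously or intragastrically, n = 5. Tail blood taken at 0.083, 0.25, 0.5, 1, 2, 4, 6, 9, 12 and 24 h post-dose and centrifuged 12000 rpm, 10 min. Supernatant mixed with 2 volumes acetonitrile, vortexed and re-centrifuged. Drug measured by UHPLC-MS/MS; PK parameters derived from time-concentration data.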

Series [20] in a line: Tmax in Sprague-Dawley rat at 5 mg/kg, iv by UHPLC-MS/MS analysis. In kind it is ADME, organism-based. To be noted: in vivo. In outline:
as §5

Series [21] in a line: Apparent clearance during terminal phase in Sprague-Dawley rat at 5 mg/kg, iv by UHPLC-MS/MS analysis. In kind it is ADME, organism-based. To be noted: in vivo. In outline:
as §4

Series [22] can be described thus: Apparent volume of distribution during terminal phase in Sprague-Dawley rat at 50 mg/kg, po by UHPLC-MS/MS analysis. In kind it is ADME, organism-based. To be noted: in vivo. The gist of the method:
as §4

Series [23] is described as follows: Apparent volume of distribution during terminal phase in Sprague-Dawley rat at 5 mg/kg, iv by UHPLC-MS/MS analysis. To be noted: in vivo. In kind it is ADME, organism-based. In outline:
as §4

A short description of series [24]: Cmax in Sprague-Dawley rat at 50 mg/kg, po by UHPLC-MS/MS analysis. In kind it is ADME, organism-based. Also on record: dose 50 mg/kg, route oral. To be noted: in vivo. The gist of the method:
as §4

By inhibition is commonly meant how much of the control response was suppressed. For orientation: IC50 means the concentration that gives 50% inhibition. Regarding `COc1cc(/C=C/C(=O)N2CCC/C(=C\c3cc(OC)c(OC)c(OC)c3)C2=O)ccc1O`, the inhibition in the series with RAW264.7 [1] fell in the range of 90.9 to 92.5%. Also, the Activity result in the series with RAW264.7 [2] is given as “Non-Toxic”. The half-maximal inhibitory concentration (IC50) is 3.69 µM in series [3] and 3.68 µM in series [6]. Also, the Stability entry in [4] was “Stable”. Besides, the inhibition result in the series with RAW264.7 [5], with RAW264.7 [7], in the series on RAW264.7 [8] and in the series with RAW264.7 [9] was “Active” each time. The outcome with Mus musculus [10], with Mus musculus [11], in the series on Mus musculus [12] and in the series on Mus musculus [13] was Active.
By AUC(0-t) is commonly meant exposure summed from dosing to a finite time, without extrapolation to infinity. A high value points to high exposure. One may read the AUC as the area under the concentration-time curve, a measure of exposure. Higher therefore signals more exposure. A word on the MRT last: it is the average time that molecules of a dose stay in the body. One may read the MRT as a mean duration of stay, worked out from the concentration-time curve. The Tmax is the time from dosing to the highest level. The term Cmax denotes the highest concentration seen after dosing. As for `COc1cc(/C=C/C(=O)N2CCC/C(=C\c3cc(OC)c(OC)c(OC)c3)C2=O)ccc1OC(C)=O`, the inhibition in the series on RAW264.7 [1] was 90.9 to 92.5%. The Activity entry with RAW264.7 [2] is on record as “Non-Toxic”. For the same compound, the IC50 in series [3] is 2.33 µM; in [6], 2.4 µM. Moreover, the Stability result in series [4] was “Stable”. Besides, the inhibition result in the series on RAW264.7 [5], in the series with RAW264.7 [7], in the series with RAW264.7 [8] and in the series with RAW264.7 [9] was “Active” throughout. In [14], this compound gave an exposure AUC(0-t) of 231 ng·h/mL. The exposure (AUC) in [15] was 325.6 ng·h/mL. For the same compound, in series [16], the MRT last worked out at 7.8 h. Besides, the MRT in [17] came to 19.9 h. The t1/2 in series [18] is 6.7 h. Besides, the Tmax in series [19] is 3.3 h; in [20], 6 min. Moreover, in series [21], the CLz/F was 404.4 L/h/kg. Also, the Vz/F in series [22] was 827.1 L/kg; in series [23] it was 59.5 L/kg. In series [24], this compound displayed a Cmax of 113 ng/mL. Besides, the outcome in the series with Mus musculus [10], in the series with Mus musculus [11], in the series with Mus musculus [12] and in the series on Mus musculus [13] was Active.
